According to article PMC9975633 (Chinese Herbal Medicines, 2022):

What was measured:
[1] = test system: rat different intestinal segments; test: In situ single-pass intestinal perfusion in rats; format: in vivo, Sprague-Dawley rats; details: same tested intestinal segment
In short: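 Male Sprague-Dawley rats (250 ± 50 g) were fasted overnight, anesthetized, and ~10 cm duodenum, jejunum or colon segments were cannulated and flushed with 37 °C saline. Krebs-Ringer perfusate held 22.50 mg/mL extract or matched pure anthraquinones (DMSO <1.0%). Flow was 1 mL/min for 5 min, then 0.2 mL/min for 30 min equilibration. Outflow was collected every 15 min to 120 min and analysed by HPLC. Peff was calculated from gravimetrically corrected volumes and segment length/radius.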

[2] = ref Wang, Yang, & Song, 2001; cited from earlier work
[3] = Bidirectional transport of SKE and RAI in Caco-2 cell monolayer model; format: in vitro ADME, human; details: human; for efflux ratio at 0.05 mg/mL / efflux ratio at 0.1 mg/mL / efflux ratio at 0.025 mg/mL: Caco-2, ER, ER=Papp(B-A)/Papp(A-B); for Papp A→B at 0.05 mg/mL / Papp A→B at 0.1 mg/mL / Papp A→B at 0.025 mg/mL: Caco-2, Papp(A-B), Caco-2, AP-BL; for Papp A→B at 0.05 mg/mL / Papp A→B at 0.1 mg/mL / Papp A→B at 0.025 mg/mL / Papp B→A at 0.05 mg/mL / Papp B→A at 0.1 mg/mL / Papp B→A at 0.025 mg/mL: mean ± SD, n = 3; for Papp B→A at 0.05 mg/mL / Papp B→A at 0.1 mg/mL / Papp B→A at 0.025 mg/mL: Caco-2, Papp(B-A), Caco-2, BL-AP
[4] = test system: Caco-2 cell monolayer; test: as above; format: in vitro ADME, human; details: Caco-2; for Cumulative transport mass (AP-BL): in SKE 0.025, 0.05, 0.1 mg/mL over time, Fig. 3
[5] = target: P-gp (Homo sapiens, UniProt P08183); test: Effect of verapamil; format: in vitro ADME; details: 0.1 mg/mL SKE + 100 μmol/L verapamil; Caco-2; Fig. 4
In short: (§1)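 Caco-2 cells were seeded at 1×10^5/cm² on 0.4 µm inserts and grown about 20 d in DMEM with 10% FBS, then used once TEER exceeded 500 Ω·cm². After a 15 min HBSS equilibration, 0.1 mg/mL extract plus 100 µmol/L inhibitor was dosed AP or BL at 37 °C with 50 r/min shaking. Receiver was sampled with replacement and four anthraquinones were quantified by HPLC. Papp came from the slope, ER = Papp(B-A)/Papp(A-B), n=3.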

[6] = test system: MRP; test: Effect of MK-571; format: in vitro ADME, human; details: 0.1 mg/mL SKE + 100 μmol/L MK-571; Caco-2; Fig. 4
In short: as §1

[7] = in RAI, contents as in 0.05 mg/mL SKE
[8] = in RAI, contents as in 0.1 mg/mL SKE

Sequence of P-gp (P08183 whole entry): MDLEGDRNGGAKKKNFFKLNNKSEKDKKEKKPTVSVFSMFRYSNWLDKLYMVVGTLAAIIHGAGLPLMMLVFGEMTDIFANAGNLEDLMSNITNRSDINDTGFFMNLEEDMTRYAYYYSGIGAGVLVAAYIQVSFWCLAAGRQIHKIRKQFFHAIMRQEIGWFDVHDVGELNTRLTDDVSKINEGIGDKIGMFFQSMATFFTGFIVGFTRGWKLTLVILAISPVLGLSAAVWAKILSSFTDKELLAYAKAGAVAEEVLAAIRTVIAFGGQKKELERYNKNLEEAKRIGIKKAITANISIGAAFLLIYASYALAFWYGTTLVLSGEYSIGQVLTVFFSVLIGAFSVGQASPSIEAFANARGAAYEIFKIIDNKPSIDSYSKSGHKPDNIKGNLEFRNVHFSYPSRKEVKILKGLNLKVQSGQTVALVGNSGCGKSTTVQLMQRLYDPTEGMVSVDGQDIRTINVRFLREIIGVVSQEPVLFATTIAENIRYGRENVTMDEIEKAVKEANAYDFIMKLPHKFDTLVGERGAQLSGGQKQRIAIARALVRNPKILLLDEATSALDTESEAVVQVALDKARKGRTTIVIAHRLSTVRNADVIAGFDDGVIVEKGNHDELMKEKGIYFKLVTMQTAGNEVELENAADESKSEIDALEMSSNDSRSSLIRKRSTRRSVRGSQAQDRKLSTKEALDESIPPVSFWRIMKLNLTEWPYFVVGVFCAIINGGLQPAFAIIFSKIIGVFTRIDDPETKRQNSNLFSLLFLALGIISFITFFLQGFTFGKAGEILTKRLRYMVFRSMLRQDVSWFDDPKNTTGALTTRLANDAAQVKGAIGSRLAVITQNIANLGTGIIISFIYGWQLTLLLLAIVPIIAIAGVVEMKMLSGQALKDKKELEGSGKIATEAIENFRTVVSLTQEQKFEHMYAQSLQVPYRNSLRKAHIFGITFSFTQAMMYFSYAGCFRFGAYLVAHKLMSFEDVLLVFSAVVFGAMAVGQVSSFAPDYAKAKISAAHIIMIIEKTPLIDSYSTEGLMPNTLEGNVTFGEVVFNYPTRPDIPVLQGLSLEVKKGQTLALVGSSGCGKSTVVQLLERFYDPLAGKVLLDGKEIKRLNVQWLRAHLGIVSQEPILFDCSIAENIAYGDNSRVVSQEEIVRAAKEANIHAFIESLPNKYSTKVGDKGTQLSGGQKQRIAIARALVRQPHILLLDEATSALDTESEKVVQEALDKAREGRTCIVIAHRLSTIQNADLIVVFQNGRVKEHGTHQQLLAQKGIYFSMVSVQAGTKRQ

| Compound | Peff in RAI compared with SKE [1] | pKa [2] | efflux ratio at 0.05 mg/mL [3, 7] | efflux ratio at 0.1 mg/mL [3, 8] | efflux ratio at 0.025 mg/mL ([3]; in SKE) | efflux ratio at 0.05 mg/mL ([3]; in SKE, 0.05 mg/mL) | efflux ratio at 0.1 mg/mL ([3]; in SKE, 0.1 mg/mL) | Papp A→B at 0.05 mg/mL [3, 7] [nm/s] | Papp A→B at 0.1 mg/mL [3, 8] [nm/s] | Papp A→B at 0.025 mg/mL ([3]; in SKE) [nm/s] | Papp A→B at 0.05 mg/mL ([3]; in SKE, 0.05 mg/mL) [nm/s] | Papp A→B at 0.1 mg/mL ([3]; in SKE, 0.1 mg/mL) [nm/s] | Papp B→A at 0.05 mg/mL [3, 7] [nm/s] | Papp B→A at 0.1 mg/mL [3, 8] [nm/s] | Papp B→A at 0.025 mg/mL ([3]; in SKE) [nm/s] | Papp B→A at 0.05 mg/mL ([3]; in SKE, 0.05 mg/mL) [nm/s] | Papp B→A at 0.1 mg/mL ([3]; in SKE, 0.1 mg/mL) [nm/s] | Cumulative transport mass (AP-BL) [4] | ER after addition of verapamil, compared with SKE group [5] | ER after addition of MK571, compared with SKE group [6] | also measured |
| --- | --- | --- | --- | --- | --- | --- | --- | --- | --- | --- | --- | --- | --- | --- | --- | --- | --- | --- | --- | --- | --- |
| O=C(O)c1cc(O)c2c(c1)C(=O)c1cccc(O)c1C2=O [Rhein, rhein] | lower than that in SKE | 4.72 | 0.76 | 0.88 | 0.96 | 0.73 | 0.64 | 350 ± 17.2 | 342 ± 11.3 | 274 ± 14.7 | 280.2 ± 1.4 | 310 ± 23.1 | 266 ± 10.3 | 301 ± 13.7 | 210 ± 4 | 205 ± 4.6 | 198 ± 3.7 | time- and concentration-dependent | – | – | Papp(A-B) as fold of Papp(B-A) ([4]; 0.025 mg/mL SKE): 1.4 fold; Papp(A-B) as fold of Papp(B-A) ([4]; 0.05 mg/mL SKE): 1.6 fold; ER (over all concentrations) ([4]; in RAI, contents as in 0.025-0.1 mg/mL SKE): lower than 1.0; ER (over all concentrations) ([4]; in SKE, 0.025-0.1 mg/mL): lower than 1.0 |
| O=C1c2cccc(O)c2C(=O)c2c(O)cc(CO)cc21 [Aloe-emodin, aloe-emodin] | higher than those in SKE | 8.64 | – | – | – | – | – | 151 ± 15.4 | 143 ± 10.6 | 196 ± 20.4 | 194 ± 14.7 | 176 ± 7.4 | 161 ± 18.3 | 173 ± 7.9 | 240 ± 5.9 | 234 ± 15.6 | 194 ± 16.5 | time- and concentration-dependent | reduced the most | decreased | – |
| Cc1cc(O)c2c(c1)C(=O)c1cccc(O)c1C2=O [Chrysophanol, chrysophanol] | higher than those in SKE | 8.58 | 1.75 | 1.66 | 2.22 | 2.02 | 1.61 | 89.9 ± 4.4 | 79.7 ± 10.6 | 62.3 ± 8.6 | 68.7 ± 2.3 | 66.3 ± 4.8 | 157 ± 10.5 | 132 ± 6.7 | 138 ± 6.5 | 139 ± 8.6 | 107 ± 1.5 | time- and concentration-dependent | decreased | reduced the most | – |
| Cc1cc(O)c2c(c1)C(=O)c1cc(O)cc(O)c1C2=O [Emodin, emodin] | higher than those in SKE | 5.70 | 1.48 | 1.62 | 1.6 | 1.59 | 1.46 | 77.4 ± 6.1 | 73.1 ± 9.7 | 74 ± 0.8 | 66.5 ± 1.6 | 62.4 ± 2.9 | 115 ± 2.7 | 118 ± 6.6 | 119 ± 11.1 | 106 ± 3.1 | 91.3 ± 4.2 | time- and concentration-dependent | reduced the most | decreased | – |
